Experimental data as given in ChEMBL document CHEMBL4190262, “Tuning of β-glucosidase and α-galactosidase inhibition by generation and in situ screening of a library of pyrrolidine-triazole hybrid molecules” (Eur J Med Chem, 2017).

Key:
[1] = Selectivity ratio of IC50 for human lysosomal alpha-galactosidase A to IC50 for coffee beans alpha-galactosidase
[2] = Inhibition of bovine liver beta-glucosidase using p-nitrophenyl glycopyranoside preincubated for 5 mins followed by substrate addition measured after 20 mins by visible absorption spectroscopic method; set-up: species or system Bos taurus
In short: (§1)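 IC50 determined only for compounds giving ≥80% inhibition at 1 mM, read from plots of % inhibition versus inhibitor concentration. p-Nitrophenyl glycopyranoside substrate (10 mM solution) at the enzyme's optimal pH, with 0.01–0.5 units/mL enzyme. 5 min rt preincubation with enzyme, then 20 min at 37 °C. Borate stop (pH 9.8), absorbance at 405 nm. Duplicates averaged.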

Alpha-galactosidase = Alpha-galactosidase (Coffea arabica, UniProt Q42656); experiment: Inhibition of coffee beans alpha-galactosidase using p-nitrophenyl glycopyranoside preincubated for 5 mins followed by substrate addition measured after 20 mins by visible absorption spectroscopic method; in short: as §1
Chain of Alpha-galactosidase (Q42656 whole entry): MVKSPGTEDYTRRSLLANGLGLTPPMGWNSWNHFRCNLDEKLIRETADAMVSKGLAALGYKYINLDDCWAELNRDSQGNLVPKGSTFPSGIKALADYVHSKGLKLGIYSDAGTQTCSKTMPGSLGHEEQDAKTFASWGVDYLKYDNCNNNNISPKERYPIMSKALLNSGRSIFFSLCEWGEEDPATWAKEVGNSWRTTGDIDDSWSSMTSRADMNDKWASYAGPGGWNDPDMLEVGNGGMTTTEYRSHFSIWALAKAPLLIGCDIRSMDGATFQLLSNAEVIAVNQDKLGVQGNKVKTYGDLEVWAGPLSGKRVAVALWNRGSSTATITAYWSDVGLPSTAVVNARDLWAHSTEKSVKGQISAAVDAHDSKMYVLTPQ

Prunus dulcis = experiment: Inhibition of almond beta-glucosidase at 10 uM using p-nitrophenyl glycopyranoside preincubated for 5 mins followed by substrate addition measured after 20 mins by visible absorption spectroscopic method relative to control
In short: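 Crude click-reaction products screened in situ. Azide (final 15 mM) was reacted with each alkyne using sodium ascorbate/CuSO4 in tBuOH–H2O for 24 h at rt, then diluted with water. Tested at 10 μM per well, assuming quantitative conversion, against almond β-glucosidase at pH 5, 37 °C. p-Nitrophenyl glycoside read-out at 405 nm.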

[3] = Inhibition of almond beta-glucosidase using p-nitrophenyl glycopyranoside preincubated for 5 mins followed by substrate addition measured after 20 mins by visible absorption spectroscopic method; set-up: species or system Prunus dulcis; in short: as §1
Bos taurus = species on record: Bos taurus; experiment: Inhibition of bovine liver beta-glucosidase at 1 mM using p-nitrophenyl glycopyranoside preincubated for 5 mins followed by substrate addition measured after 20 mins by visible absorption spectroscopic method relative to control
In short: (§2)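 Test compound at 1 mM in well. Mix: 0.01–0.5 units/mL enzyme plus 10 mM p-nitrophenyl glycopyranoside (aqueous solution), buffered to the enzyme's optimal pH. Enzyme and inhibitor preincubated 5 min at rt. Substrate then added and incubated 20 min at 37 °C. Stopped with sodium borate (pH 9.8). p-Nitrophenolate read at 405 nm. Duplicates averaged.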

[4] = molecular target: Alpha-galactosidase (Coffea arabica) (UniProt Q42656); experiment: Inhibition of coffee beans alpha-galactosidase at 1 mM using p-nitrophenyl glycopyranoside preincubated for 5 mins followed by substrate addition measured after 20 mins by visible absorption spectroscopic method relative to control; in short: as §2
Chain of Alpha-galactosidase (Coffea arabica) (Q42656 16-378 limits assumed): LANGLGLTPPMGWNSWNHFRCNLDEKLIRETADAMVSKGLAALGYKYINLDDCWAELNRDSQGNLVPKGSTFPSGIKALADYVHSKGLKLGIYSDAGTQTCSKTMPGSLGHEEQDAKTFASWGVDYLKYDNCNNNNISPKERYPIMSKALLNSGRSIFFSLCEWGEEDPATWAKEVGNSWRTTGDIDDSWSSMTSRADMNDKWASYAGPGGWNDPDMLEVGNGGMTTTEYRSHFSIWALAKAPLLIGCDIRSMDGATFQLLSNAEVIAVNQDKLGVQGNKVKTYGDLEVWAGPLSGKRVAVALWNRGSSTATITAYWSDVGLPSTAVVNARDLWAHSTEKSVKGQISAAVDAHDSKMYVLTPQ

[5] = molecular target: T1, Alpha-galactosidase A (Homo sapiens) (UniProt P06280); experiment: Inhibition of human lysosomal alpha-galactosidase A at 1 mM using 4-methylumbelliferyl-alpha-D-galactopyranoside as substrate preincubated for 45 mins followed by substrate addition measured after 30 mins by fluorescence spectroscopic method relative to control
T1 sequence (whole entry): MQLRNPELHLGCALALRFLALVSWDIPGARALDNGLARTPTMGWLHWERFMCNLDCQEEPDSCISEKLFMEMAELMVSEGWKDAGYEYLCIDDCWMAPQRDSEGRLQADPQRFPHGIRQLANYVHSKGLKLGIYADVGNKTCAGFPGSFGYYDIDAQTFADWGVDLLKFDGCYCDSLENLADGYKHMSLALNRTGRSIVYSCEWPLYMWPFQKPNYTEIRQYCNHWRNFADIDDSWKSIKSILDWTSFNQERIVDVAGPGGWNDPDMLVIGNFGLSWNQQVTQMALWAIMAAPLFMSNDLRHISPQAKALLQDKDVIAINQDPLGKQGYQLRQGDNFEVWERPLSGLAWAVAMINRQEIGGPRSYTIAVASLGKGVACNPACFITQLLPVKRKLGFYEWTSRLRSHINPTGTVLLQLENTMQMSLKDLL
In short: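 Enzyme in 100 mM McIlvaine buffer pH 5.2 with 0.25% sodium taurocholate and 0.1% Triton X-100, with inhibitor. Preincubated at 0 °C for 45 min, then started with 3 mM 4-methylumbelliferyl glycoside substrate solution and incubated 30 min at 37 °C. Stopped with 400 mM glycine-NaOH pH 10.6. 4-Methylumbelliferone fluorescence read at ex 362/em 450 nm.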

Ratio IC50 [1]	IC50 [2] [µM]	IC50 (Alpha-galactosidase) [µM]	inhibition (Prunus dulcis) [%]	IC50 [3] [µM]	inhibition (Bos taurus) [%]	inhibition [4] [%]	inhibition [5] [%]	Compound
10	240	14						O[C@@H]1[C@H](O)CN[C@@H]1Cn1cc(-c2ccccc2)nn1
			72	8	< 50	< 50	< 50	O[C@@H]1[C@H](O)CN[C@H]1Cn1cc(-c2ccccc2)nn1
